ChEMBL document CHEMBL1144491, “Synthesis and characterization of styrylchromone derivatives as beta-amyloid imaging agents” (Bioorg Med Chem, 2007)

Assays:
Heart [1] = assay: Biodistribution in ddY mouse heart assessed as radioactivity at 0.5 uCi, iv after 2 mins; format: ADME, organism-based; settings: in vivo
Method in brief: (§1)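 Normal mice given no-carrier-added 125I-labelled tracer (HPLC-purified) by intravenous injection, then sampled at 2, 10, 30 and 60 min. Radioactivity expressed as % injected dose per gram of tissue, and per whole organ for stomach. Values are mean (SD) of 3–5 animals per time point.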

Stomach [2] = assay: Biodistribution in ddY mouse stomach assessed as radioactivity at 0.5 uCi, iv after 2 mins; format: ADME, organism-based; settings: in vivo; method in brief: as §1
Pancreas [3] = assay: Biodistribution in ddY mouse pancreas assessed as radioactivity at 0.5 uCi, iv after 60 mins; format: ADME, organism-based; settings: in vivo, 1 h; method in brief: as §1
Pancreas [4] = assay: Biodistribution in ddY mouse pancreas assessed as radioactivity at 0.5 uCi, iv after 2 mins; format: ADME, organism-based; settings: in vivo; method in brief: as §1
Kidney [5] = assay: Biodistribution in ddY mouse kidney assessed as radioactivity at 0.5 uCi, iv after 30 mins; format: ADME, organism-based; settings: in vivo, 0.5 h; method in brief: as §1
Spleen [6] = assay: Biodistribution in ddY mouse spleen assessed as radioactivity at 0.5 uCi, iv after 10 mins; format: ADME, organism-based; settings: in vivo; method in brief: as §1
Stomach [7] = assay: Biodistribution in ddY mouse stomach assessed as radioactivity at 0.5 uCi, iv after 30 mins; format: ADME, organism-based; settings: in vivo, 0.5 h; method in brief: as §1
Pancreas [8] = assay: Biodistribution in ddY mouse pancreas assessed as radioactivity at 0.5 uCi, iv after 10 mins; format: ADME, organism-based; settings: in vivo; method in brief: as §1
Heart [9] = assay: Biodistribution in ddY mouse heart assessed as radioactivity at 0.5 uCi, iv after 30 mins; format: ADME, organism-based; settings: in vivo, 0.5 h; method in brief: as §1
Stomach [10] = assay: Biodistribution in ddY mouse stomach assessed as radioactivity at 0.5 uCi, iv after10 mins; format: ADME, organism-based; settings: in vivo, 10 min; method in brief: as §1
Brain [11] = assay: Biodistribution in ddY mouse brain assessed as radioactivity at 0.5 uCi, iv after 30 mins; format: ADME, organism-based; settings: in vivo, 0.5 h; method in brief: as §1
Intestine [12] = assay: Biodistribution in ddY mouse intestine assessed as radioactivity at 0.5 uCi, iv after 60 mins; format: ADME, organism-based; settings: in vivo, 1 h; method in brief: as §1
Blood [13] = assay: Biodistribution in ddY mouse blood assessed as radioactivity at 0.5 uCi, iv after30 mins; format: ADME, organism-based; settings: in vivo, 0.5 h; method in brief: as §1
Brain [14] = assay: Biodistribution in ddY mouse brain assessed as radioactivity at 0.5 uCi, iv after 10 mins; format: ADME, organism-based; settings: in vivo; method in brief: as §1
Brain [15] = assay: Biodistribution in ddY mouse brain assessed as radioactivity at 0.5 uCi, iv after 2 mins; format: ADME, organism-based; settings: in vivo; method in brief: as §1
Spleen [16] = assay: Biodistribution in ddY mouse spleen assessed as radioactivity at 0.5 uCi, iv after 2 mins; format: ADME, organism-based; settings: in vivo; method in brief: as §1
Pancreas [17] = assay: Biodistribution in iv dosed ddY mouse pancreas assessed as radioactivity after 30 mins; format: ADME, organism-based; settings: in vivo, 0.5 h; method in brief: as §1
Kidney [18] = assay: Biodistribution in ddY mouse kidney assessed as radioactivity at 0.5 uCi, iv after 2 mins; format: ADME, organism-based; settings: in vivo; method in brief: as §1
Heart [19] = assay: Biodistribution in ddY mouse heart assessed as radioactivity at 0.5 uCi, iv after 60 mins; format: ADME, organism-based; settings: in vivo, 1 h; method in brief: as §1
Blood [20] = assay: Biodistribution in ddY mouse blood assessed as radioactivity at 0.5 uCi, iv after 10 mins; format: ADME, organism-based; settings: in vivo; method in brief: as §1
Kidney [21] = assay: Biodistribution in ddY mouse kidney assessed as radioactivity at 0.5 uCi, iv after 60 mins; format: ADME, organism-based; settings: in vivo, 1 h; method in brief: as §1
Liver [22] = assay: Biodistribution in ddY mouse liver assessed as radioactivity at 0.5 uCi, iv after 30 mins; format: ADME, organism-based; settings: in vivo, 0.5 h; method in brief: as §1
Kidney [23] = assay: Biodistribution in ddY mouse kidney assessed as radioactivity at 0.5 uCi, iv after 10 mins; format: ADME, organism-based; settings: in vivo; method in brief: as §1
Heart [24] = assay: Biodistribution in ddY mouse heart assessed as radioactivity at 0.5 uCi, iv after 10 mins; format: ADME, organism-based; settings: in vivo; method in brief: as §1
Blood [25] = assay: Biodistribution in ddY mouse blood assessed as radioactivity at 0.5 uCi, iv after 2 mins; format: ADME, organism-based; settings: in vivo; method in brief: as §1
[26] = Binding affinity at amyloid peptide plaques; parameters: species or system Homo sapiens
Method in brief: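 Saturation binding to synthetic Aβ(1–40) aggregates (57 nM final), pre-aggregated at 0.5 mg/mL in pH 7.4 10 mM sodium phosphate/1 mM EDTA, 37 °C, 42 h with shaking. Radioiodinated ligand 1–125 nM final (made by mixing with cold compound), in 10% ethanol, 3 h at room temperature. Filtered on GF/B, bound 125I gamma-counted. Nonspecific binding defined with 1 µM cold ligand. Kd by Scatchard analysis.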

Stomach [27] = assay: Biodistribution in ddY mouse stomach assessed as radioactivity at 0.5 uCi, iv after 60 mins; format: ADME, organism-based; settings: in vivo, 1 h; method in brief: as §1
Liver [28] = assay: Biodistribution in ddY mouse liver assessed as radioactivity at 0.5 uCi, iv after 60 mins; format: ADME, organism-based; settings: in vivo, 1 h; method in brief: as §1
Brain [29] = assay: Biodistribution in ddY mouse brain assessed as radioactivity at 0.5 uCi, iv after 60 mins; format: ADME, organism-based; settings: in vivo, 1 h; method in brief: as §1
Spleen [30] = assay: Biodistribution in ddY mouse spleen assessed as radioactivity at 0.5 uCi, iv after 60 mins; format: ADME, organism-based; settings: in vivo, 1 h; method in brief: as §1
Spleen [31] = assay: Biodistribution in ddY mouse spleen assessed as radioactivity at 0.5 uCi, iv after 30 mins; format: ADME, organism-based; settings: in vivo, 0.5 h; method in brief: as §1
Blood [32] = assay: Biodistribution in ddY mouse blood assessed as radioactivity at 0.5 uCi, iv after 60 mins; format: ADME, organism-based; settings: in vivo, 1 h; method in brief: as §1
Liver [33] = assay: Biodistribution in ddY mouse liver assessed as radioactivity at 0.5 uCi, iv after 10 mins; format: ADME, organism-based; settings: in vivo; method in brief: as §1
[34] = Partition coefficient, log P at pH 7.4; format: physicochemical; settings: octanol/water
Method in brief: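 HPLC-purified radioiodinated tracer partitioned between 3 mL 1-octanol and 3 mL 0.1 M phosphate buffer pH 7.4. Vortexed 3 min at room temperature, then centrifuged 5 min. 0.5 mL samples from each layer well-counted. Ratio taken of octanol to buffer cpm/0.5 mL. Octanol layer re-partitioned until values were consistent. Done in triplicate and repeated three times.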

Liver [35] = assay: Biodistribution in ddY mouse liver assessed as radioactivity at 0.5 uCi, iv after 2 mins; format: ADME, organism-based; settings: in vivo; method in brief: as §1
Intestine [36] = assay: Biodistribution in ddY mouse intestine assessed as radioactivity at 0.5 uCi, iv after 30 mins; format: ADME, organism-based; settings: in vivo, 0.5 h; method in brief: as §1
Intestine [37] = assay: Biodistribution in ddY mouse intestine assessed as radioactivity at 0.5 uCi, iv after10 mins; format: ADME, organism-based; settings: in vivo, 10 min; method in brief: as §1
Intestine [38] = assay: Biodistribution in ddY mouse intestine assessed as radioactivity at 0.5 uCi, iv after 2 mins; format: ADME, organism-based; settings: in vivo; method in brief: as §1

Row | Structure (SMILES) | Drug uptake (Heart [1]) [% ID/g] | Drug uptake (Stomach [2]) [%ID] | Drug uptake (Pancreas [3]) [% ID/g] | Drug uptake (Pancreas [4]) [% ID/g] | Drug uptake (Kidney [5]) [% ID/g] | Drug uptake (Spleen [6]) [% ID/g] | Drug uptake (Stomach [7]) [%ID] | Drug uptake (Pancreas [8]) [% ID/g] | Drug uptake (Heart [9]) [% ID/g] | Drug uptake (Stomach [10]) [%ID] | Drug uptake (Brain [11]) [% ID/g] | Drug uptake (Intestine [12]) [% ID/g] | Drug uptake (Blood [13]) [% ID/g] | Drug uptake (Brain [14]) [% ID/g] | Drug uptake (Brain [15]) [% ID/g] | Drug uptake (Spleen [16]) [% ID/g] | Drug uptake (Pancreas [17]) [% ID/g] | Drug uptake (Kidney [18]) [% ID/g] | Drug uptake (Heart [19]) [% ID/g] | Drug uptake (Blood [20]) [% ID/g] | further results
1 | CNc1ccc(/C=C/c2cc(=O)c3cc([125I])ccc3o2)cc1 | 6.92 | 1 | 1.32 | 4.92 | 5.48 | 4.42 | 2.01 | 3.56 | 2.09 | 1.89 | 1.86 | 19.16 | 2.19 | 2.96 | 2.84 | 3.88 | 2.25 | 10.41 | 1.47 | 2.44 | Drug uptake (Kidney [21]): 3.52 % ID/g; Drug uptake (Liver [22]): 11.13 % ID/g; Drug uptake (Kidney [23]): 7.05 % ID/g; Drug uptake (Heart [24]): 3.31 % ID/g; Drug uptake (Blood [25]): 3.21 % ID/g; Kd [26]: 17.5 nM; Drug uptake (Stomach [27]): 1.9 %ID; Drug uptake (Liver [28]): 7.82 % ID/g; Drug uptake (Brain [29]): 0.99 % ID/g; Drug uptake (Spleen [30]): 1.51 % ID/g; Drug uptake (Spleen [31]): 2.66 % ID/g; Drug uptake (Blood [32]): 1.79 % ID/g; Drug uptake (Liver [33]): 14.41 % ID/g; logD [34]: 2.15; Drug uptake (Liver [35]): 14.55 % ID/g; Drug uptake (Intestine [36]): 16.72 % ID/g; Drug uptake (Intestine [37]): 8.55 % ID/g; Drug uptake (Intestine [38]): 2.59 % ID/g
2 | Nc1ccc(/C=C/c2cc(=O)c3cc([125I])ccc3o2)cc1 | 8.4 | 1.24 | 1.11 | 6.58 | 4.91 | 3.64 | 2.17 | 5.18 | 2.43 | 1.81 | 2.78 | 16.08 | 2.56 | 4.4 | 4.88 | 4.23 | 3.07 | 11.94 | 1.64 | 2.44 | Drug uptake (Kidney [21]): 3.76 % ID/g; Drug uptake (Liver [22]): 10.27 % ID/g; Drug uptake (Kidney [23]): 6.99 % ID/g; Drug uptake (Heart [24]): 3.78 % ID/g; Drug uptake (Blood [25]): 2.34 % ID/g; Kd [26]: 32 nM; Drug uptake (Stomach [27]): 3.29 %ID; Drug uptake (Liver [28]): 8.16 % ID/g; Drug uptake (Brain [29]): 1.62 % ID/g; Drug uptake (Spleen [30]): 2.16 % ID/g; Drug uptake (Spleen [31]): 2.92 % ID/g; Drug uptake (Blood [32]): 2.27 % ID/g; Drug uptake (Liver [33]): 14.49 % ID/g; logD [34]: 1.65; Drug uptake (Liver [35]): 13.23 % ID/g; Drug uptake (Intestine [36]): 11.71 % ID/g; Drug uptake (Intestine [37]): 5.51 % ID/g; Drug uptake (Intestine [38]): 2.84 % ID/g
